Data taken from ChEMBL document CHEMBL3763062, “Conformational Analysis of the Host-Defense Peptides Pseudhymenochirin-1Pb and -2Pa and Design of Analogues with Insulin-Releasing Activities and Reduced Toxicities” (J Nat Prod, 2015).
≈ marks a conversion by molar mass, not a printed value. Residues, ends and D or L forms follow the SMILES beside them.

Experiments:
[1] = tested on: HT-29; test: Cytotoxicity against human HT-29 cells assessed as cell viability after 24 hrs by CellTiter-Glo luminescent assay; assay type: functional, cell-based; conditions: HT-29, 24 h
Outline: (§1)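 Human tumour lines and HUVEC were cultured at 37 °C in medium with antibiotics. Cells were seeded at 5 × 10³ cells/well and exposed to peptides (10⁻⁶–10⁻⁴ M) in triplicate for 24 h at 37 °C. Viability was read as ATP luminescence. IC50 is the mean concentration giving 50% cell death over at least three independent experiments.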

[2] = (§2) Induction of insulin release in rat BRIN-BD11 cells after 20 mins by radioimmunoassay in presence of 5.6 mM glucose; assay type: functional; conditions: BRIN-BD11, 20 min, read-out: MEC
Outline: (§3)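 BRIN-BD11 cells were seeded and allowed to attach overnight at 37 °C. They were then incubated 20 min at 37 °C with peptides (10⁻¹¹ to 3 × 10⁻⁶ M; n = 8) in KRB buffer with 5.6 mM glucose. Supernatant insulin was measured by radioimmunoassay, expressed as ng/10⁶ cells/20 min, and compared with 5.6 mM glucose alone.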

[3] = tested on: HUVEC; test: Cytotoxicity against human HUVEC cells assessed as cell viability after 24 hrs by CellTiter-Glo luminescent assay; assay type: cell-based; outline: as §1
[4] = tested on: MDA-MB-231; test: Cytotoxicity against human MDA-MB-231 cells assessed as cell viability after 24 hrs by CellTiter-Glo luminescent assay; assay type: functional, cell-based; conditions: MDA-MB-231, 24 h; outline: as §1
[5] = tested on: A549; test: Cytotoxicity against human A549 cells assessed as cell viability after 24 hrs by CellTiter-Glo luminescent assay; assay type: functional, cell-based; conditions: A549, 24 h; outline: as §1
[6] = tested on: Staphylococcus aureus; test: Antibacterial activity against Staphylococcus aureus ATCC 25923 by microdilution method; assay type: functional
Outline: (§4)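 Reference ATCC strains tested. The MIC was determined by standard broth microdilution in three independent experiments.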

[7] = Cytotoxicity against Swiss mouse RBC assessed as hemolytic activity […]; assay type: cell-based; conditions: Erythrocyte
Outline: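 Erythrocytes came from male NIH Swiss mice and were exposed to peptides at 1.6 × 10⁻⁶ to […]. IC50 is the mean concentration producing 50% haemolysis.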

[8] = Cytotoxicity in rat BRIN-BD11 cells assessed as LDH release at 1 or 3 uM after 20 mins by CytoTox96 assay; assay type: cell-based; conditions: brin-bd11, 20 min
Outline: (§5)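 BRIN-BD11 monolayers were exposed to peptides (10⁻¹¹ to 3 × 10⁻⁶ M; n = 6) for 20 min at 37 °C in KRB buffer with 5.6 mM glucose. LDH in the supernatant was quantified by a colorimetric kit and compared with 5.6 mM glucose alone.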

[9] = tested on: Pseudomonas aeruginosa; test: Antibacterial activity against Pseudomonas aeruginosa ATCC 27853 by microdilution method; assay type: functional; outline: as §4
[10] = tested on: Escherichia coli; test: Antibacterial activity against Escherichia coli ATCC 25922 by microdilution method; assay type: functional; outline: as §4
[11] = tested on: Staphylococcus epidermidis; test: Antibacterial activity against Staphylococcus epidermidis ATCC 12228 by microdilution method; assay type: functional; outline: as §4
[12] = Induction of insulin release in rat BRIN-BD11 cells at 3 uM after 20 mins in presence of 5.6 mM glucose by radioimmunoassay relative to control; assay type: functional; outline: as §3
[13] = Cytotoxicity in rat BRIN-BD11 cells assessed as LDH release at >1 uM after 20 mins by CytoTox96 assay; assay type: cell-based; conditions: brin-bd11, 20 min; outline: as §5
[14] = Induction of insulin release in rat BRIN-BD11 cells at […] after 20 mins measured per 10^6 cells by radioimmunoassay in presence of 5.6 mM glucose (reference value: 0.97 to 1.05 ng); assay type: functional
[15] = tested on: BRIN-BD11; test: as §2; assay type: functional; outline: as §3
[16] = Cytotoxicity in rat BRIN-BD11 cells assessed as LDH release at >= 1 uM after 20 mins by CytoTox96 assay; assay type: cell-based; conditions: brin-bd11, 20 min; outline: as §5

Row | MIC [6] [µM] | MIC [9] [µM] | MIC [10] [µM] | MIC [11] [µM] | Compound | IC50 [1] [µM] | minimal effective concentration [2] [µM] | IC50 [3] [µM] | IC50 [4] [µM] | IC50 [5] [µM] | IC50 [7] [µM] | Activity [8] | Activity [12] [%] | Activity [13] | Activity [14] [ng] | Activity [15] | Activity [16]
1 | 80 (≈ 253 µg/mL) | 10 (≈ 31.6 µg/mL) | 2.5 (≈ 7.89 µg/mL) | 40 (≈ 126 µg/mL) | CC[C@H](C)[C@H](N)C(=O)N[C@@H](CCCCN)C(=O)N[C@H](C(=O)N1CCC[C@H]1C(=O)N[C@@H](CO)C(=O)N[C@@H](Cc1ccccc1)C(=O)N[C@@H](Cc1ccccc1)C(=O)N[C@H](CCCNC(=N)N)C(=O)N[C@@H](CC(N)=O)C(=O)N[C@H](C(=O)N[C@@H](CC(C)C)C(=O)N[C@@H](CCCCN)C(=O)N[C@@H](CCCCN)C(=O)N[C@H](C(=O)NCC(=O)N[C@@H](CCCCN)C(=O)N[C@@H](CCC(=O)O)C(=O)N[C@@H](C)C(=O)N[C@H](C(=O)N[C@@H](CO)C(=O)N[C@@H](CC(C)C)C(=O)N[C@H](C(=O)N[C@@H](C)C(=O)NCC(=O)N[C@@H](C)C(=O)N[C@@H](CC(C)C)C(=O)N[C@@H](CCCCN)C(=O)N[C@@H](CCC(N)=O)C(=O)N[C@@H](CO)C(=O)O)[C@@H](C)CC)C(C)C)C(C)C)[C@@H](C)CC)[C@@H](C)CC | 35 | 0.0003 | 27 | 20 | 7.2 | > 100 | Non-toxic | 190 | – | – | – | –
2 | 5 (≈ 14.4 µg/mL) | 80 (≈ 230 µg/mL) | 80 (≈ 230 µg/mL) | 5 (≈ 14.4 µg/mL) | CC[C@H](C)[C@H](NC(=O)CN)C(=O)N[C@@H](Cc1ccccc1)C(=O)N1CCC[C@H]1C(=O)N[C@H](C(=O)N[C@@H](Cc1ccccc1)C(=O)N[C@@H](C)C(=O)N[C@@H](CCCCN)C(=O)N[C@@H](CC(C)C)C(=O)N[C@@H](CC(C)C)C(=O)NCC(=O)N[C@@H](CCCCN)C(=O)N[C@H](C(=O)N[C@H](C(=O)N[C@@H](CCCCN)C(=O)N[C@H](C(=O)N[C@@H](C)C(=O)N[C@@H](CO)C(=O)N[C@@H](CO)C(=O)N[C@@H](CC(C)C)C(=O)N[C@H](C(=O)N[C@@H](CO)C(=O)N[C@@H](CCCCN)C(=O)NCC(=O)N[C@@H](CCCNC(=N)N)C(=O)NC(C(=O)N[C@@H](CCC(=O)O)C(=O)O)[C@@H](C)O)[C@@H](C)CC)C(C)C)[C@@H](C)CC)C(C)C)[C@@H](C)CC (some centres not stated) (HELM PEPTIDE1{G.I.F.P.I.F.A.K.L.L.G.K.V.I.K.V.A.S.S.L.I.S.K.G.R.[C[C@@H](O)C(N[*:1])C(=O)[*:2]].E}$$$$V2.0) | 12 | 0.0001 | 68 | 6.2 | 6 | 7 | – | 700 | Toxic | – | – | –
3 | – | – | – | – | C[C@H](N)C(=O)O [ALANINE] | – | – | – | – | – | – | – | – | – | 4.2 | – | –
4 | 5 (≈ 15.8 µg/mL) | 20 (≈ 63.1 µg/mL) | 10 (≈ 31.6 µg/mL) | 2.5 (≈ 7.89 µg/mL) | CC[C@H](C)[C@H](N)C(=O)N[C@@H](CCCCN)C(=O)N[C@H](C(=O)N1CCC[C@H]1C(=O)N[C@@H](CO)C(=O)N[C@@H](Cc1ccccc1)C(=O)N[C@@H](Cc1ccccc1)C(=O)N[C@@H](CCCNC(=N)N)C(=O)N[C@@H](CC(N)=O)C(=O)N[C@H](C(=O)N[C@@H](CC(C)C)C(=O)N[C@@H](CCCCN)C(=O)N[C@@H](CCCCN)C(=O)N[C@H](C(=O)NCC(=O)N[C@@H](CCCCN)C(=O)N[C@@H](CCC(=O)O)C(=O)N[C@@H](C)C(=O)N[C@H](C(=O)N[C@@H](CO)C(=O)N[C@@H](CC(C)C)C(=O)N[C@H](C(=O)N[C@@H](C)C(=O)NCC(=O)N[C@@H](C)C(=O)N[C@@H](CC(C)C)C(=O)N[C@@H](CCCCN)C(=O)N[C@@H](CCC(N)=O)C(=O)N[C@@H](CO)C(=O)O)[C@@H](C)CC)C(C)C)C(C)C)[C@@H](C)CC)[C@@H](C)CC | 9.5 | 0.0001 | 5.6 | 6.6 | 2.5 | 30 | – | 530 | Toxic | – | Dose-dependent effect | –
5 | – | – | – | – | H-GIFPIFAKLLGKVIKVASSLISKGRTK-OH [listing 1 of 2 here] | 5.6 | – | 5 | 4.3 | 2.5 | 4 | – | – | – | – | – | Toxic
6 | – | – | – | – | H-GIFPIFAKLLGKVIKVASSLISKGRTK-OH [listing 2 of 2 here] | – | 0.001 | – | – | – | – | – | – | – | – | – | –
7 | – | – | – | – | CC[C@H](C)[C@H](N)C(=O)N[C@@H](CCCCN)C(=O)N[C@H](C(=O)N1CCC[C@H]1C(=O)N[C@@H](CO)C(=O)N[C@@H](Cc1ccccc1)C(=O)N[C@@H](Cc1ccccc1)C(=O)N[C@@H](CCCNC(=N)N)C(=O)N[C@@H](CC(N)=O)C(=O)N[C@H](C(=O)N[C@@H](CC(C)C)C(=O)N[C@@H](CCCCN)C(=O)N[C@@H](CCCCN)C(=O)N[C@H](C(=O)NCC(=O)N[C@@H](CCCCN)C(=O)N[C@H](CCCCN)C(=O)N[C@@H](C)C(=O)N[C@H](C(=O)N[C@@H](CO)C(=O)N[C@@H](CC(C)C)C(=O)N[C@H](C(=O)N[C@@H](C)C(=O)NCC(=O)N[C@@H](C)C(=O)N[C@@H](CC(C)C)C(=O)N[C@@H](CCCCN)C(=O)N[C@@H](CCC(N)=O)C(=O)N[C@@H](CO)C(=O)O)[C@@H](C)CC)C(C)C)C(C)C)[C@@H](C)CC)[C@@H](C)CC | 11 | 0.0003 | 5 | 3.6 | 2.1 | 19 | – | – | – | – | – | Toxic
